We go through 8 compounds from ChEMBL document CHEMBL4673252, “Discovery and Early Clinical Development of Isobutyl 1-[8-Methoxy-5-(1-oxo-3H-isobenzofuran-5-yl)-[1,2,4]triazolo[1,5-a]pyridin-2-yl]cyclopropanecarboxylate (LEO 39652), a Novel "Dual-Soft" PDE4 Inhibitor for Topical Treatment of Atopic Dermatitis” (J Med Chem, 2020).

In one series the target is Phosphodiesterase 4 (Homo sapiens, UniProt P27815+Q08499+Q07343+Q08493). Briefly: Inhibition of PDE4 (unknown origin). In kind it is protein assay.
A short description of series [1]: Drug exposure in skin of Gottingen mini pig at 0.25% dosed topically as monoglyceride cream measured after 24 hrs by LC-MS/MS analysis. It counts as ADME, organism-based, Sus scrofa domesticus, Skin of body. Particulars: in vivo, topical_or_ocular. The method, boiled down:
(§1)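 Female Göttingen minipigs received single topical application of 1 or 2.5 mg/g monoglyceride cream at 10 μL/cm² over 4 cm² of belly/flank; excess removed. At 24 h sites were tape stripped (2 + 10 strips), 8 mm punch biopsies were taken and snap frozen, then homogenized, acetonitrile precipitated and analysed by LC-MS/MS; n = 2.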

A short description of series [2]: Drug exposure in skin of Gottingen mini pig at 0.1% dosed topically as monoglyceride cream measured after 24 hrs by LC-MS/MS analysis. Particulars: in vivo, topical_or_ocular. It counts as ADME, organism-based, Sus scrofa domesticus, Skin of body. Summed up:
as §1

A short description of series [3]: Clearance in human liver microsomes at 0.5 uM incubated for 40 mins in presence of NADPH by LC-MS/MS analysis. It counts as ADME, Microsome. Particulars: read-out: CLH. The method, boiled down: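 Human liver microsomes (0.5 mg/mL) with 1 mM NADPH and 0.5 μM test compound, incubated for 40 min. Samples were taken before NADPH and at 5, 10, 20, 40 min, quenched with cold acetonitrile containing internal standard, and analysed by LC-MS/MS. Control incubations in buffer and without NADPH. Apparent clearance was calculated from depletion.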
For orientation: Microsomes from liver hold many membrane-bound enzymes, among them those of drug oxidation.

Series [4] can be described thus: Half life in human whole blood at 0.1 uM by LC-MS/MS analysis. In kind it is ADME, tissue-based.
A short description of series [5]: Half life in human keratinocytes at 1 uM by LC-MS/MS analysis. In kind it is ADME, cell-based, Keratinocyte. Summed up: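 Plated human epidermal keratinocytes (1 × 10⁴ cells/well) with 1 μM compound in duplicate for up to 24 h; sampled at 0, 1, 2, 4, 24 h, acetonitrile precipitation, LC-MS/MS. Controls in growth medium. Half-life reported.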
Series [6] can be described thus: Half life in mini pig whole blood at 0.1 uM by LC-MS/MS analysis. In kind it is ADME, tissue-based, Sus scrofa domesticus.
Series [7] can be described thus: Half life in rat whole blood at 0.1 uM by LC-MS/MS analysis. In kind it is ADME, tissue-based.
Series [8] is described as follows: Clearance in human hepatocytes at 10 uM by UPLC/TOF-MS analysis. In kind it is ADME, cell-based, Hepatocyte.
A short description of series [9]: Clearance in mini pig hepatocytes at 10 uM by UPLC/TOF-MS analysis. In kind it is ADME, cell-based, Sus scrofa domesticus, Hepatocyte. Particulars: read-out: CLH.
Series [10] in a line: Drug exposure in human assessed as ratio of drug level to total AUC at 0.25% of Isobutyl 1-[8-Methoxy-5-(1-oxo-3H-isobenzofuran-5-yl)-[1,2,4]-triazolo[1,5-a]pyridin-2-yl]cyclopropanecarboxylate dosed via topical administration in lipid cream. It counts as ADME, organism-based. Particulars: in vivo, topical_or_ocular.
A short description of series [11]: Drug exposure in Isobutyl 1-[8-Methoxy-5-(1-oxo-3H-isobenzofuran-5-yl)-[1,2,4]-triazolo[1,5-a]pyridin-2-yl]cyclopropanecarboxylate dosed cynomolgus monkey assessed as ratio of drug level to total AUC. In kind it is ADME, organism-based, Macaca fascicularis. Particulars: in vivo. Summed up:
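Blood was drawn at 0.25–24 h after infusion start and 6, 12, 24 h after infusion end into EDTA-K3, then plasma stabilized with ascorbic acid. LC-MS/MS quantification of parent and metabolites; noncompartmental PK.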

Series [12] can be described thus: Drug exposure in of Isobutyl 1-[8-Methoxy-5-(1-oxo-3H-isobenzofuran-5-yl)-[1,2,4]-triazolo[1,5-a]pyridin-2-yl]cyclopropanecarboxylate dosed Gottingen mini pig assessed as ratio of drug level to total AUC at 0.5 to 2 mg/kg, iv measured up to 24 hrs by LC-MS/MS analysis. Particulars: in vivo, dose 0.5-2 mg/kg. It counts as ADME, organism-based, Sus scrofa domesticus.

The nature of series [13]: Drug exposure in of Isobutyl 1-[8-Methoxy-5-(1-oxo-3H-isobenzofuran-5-yl)-[1,2,4]-triazolo[1,5-a]pyridin-2-yl]cyclopropanecarboxylate dosed Sprague-Dawley rat assessed as ratio of drug level to total AUC at 0.075 mg/kg, iv measured up to 30 mins by LC-MS/MS analysis. It counts as ADME, organism-based. Particulars: in vivo, 0.5 h. The method, boiled down:
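Male Sprague Dawley rats (n = 3) received a single iv injection of 0.075 mg/kg (50 μg/mL, 1.5 mL/kg) in 20% cyclodextrin. Blood was taken from the tongue vein at 1, 3, 6, 9, 12, 15 and 30 min into lithium-heparin, diluted 1:1 with heparin water, and analysed by LC-MS/MS for parent and metabolites.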

Series [14] is described as follows: Cmax in cynomolgus monkey at 30 mg/kg, sc dosed as single administration. It counts as ADME, organism-based, Macaca fascicularis. More on the design: route subcutaneous, dose 30 mg/kg. Particulars: in vivo, read-out: Cmax. The method, boiled down: (§2)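 Single subcutaneous dose of 30 mg/kg.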
The nature of series [15]: Cmax in human patient with atopic dermatitis at 0.25% dosed topically as lipid cream. It counts as ADME, organism-based. The arrangement: dose 0.25 %. Particulars: in vivo, topical or ocular.
Series [16] in a line: AUC (0 to 24 hrs) in cynomolgus monkey at 30 mg/kg, sc dosed as single administration. In kind it is ADME, organism-based, Macaca fascicularis. More on the design: time < 24 hr, route subcutaneous, dose 30 mg/kg. Particulars: in vivo. The method, boiled down:
as §2

Series [17] in a line: AUC (0 to 24 hrs) in human patient with atopic dermatitis at 0.25% dosed topically as lipid cream. In kind it is ADME, organism-based. The arrangement: time < 24 hr, dose 0.25 %. Particulars: in vivo, topical or ocular.
Series [18] is described as follows: Phototoxicity in mouse 3T3 cells. In kind it is cell-based.
For another series, the system named is TK6. In words: Genotoxicity in human TK6 cells in absence of S9 fraction by GreenScreen assay. It counts as toxicity, cell-based.
Series [19] is described as follows: Half life in cynomolgus monkey whole blood at 0.1 uM by LC-MS/MS analysis. In kind it is ADME, tissue-based, Macaca fascicularis.
A short description of series [20]: Drug metabolism in rat whole blood assessed as 4-[2-(1-Carboxycyclopropyl)-8-methoxy-[1,2,4]triazolo[1,5-a]-pyridin-5-yl]-2-(hydroxymethyl)benzoic Acid formation at 0.1 uM measured up to 120 mins by LC-MS/MS analysis. Particulars: 2 h. In kind it is ADME, tissue-based.

At Phosphodiesterase 4, `CCCNC(=O)COc1c(C(=O)Cc2c(Cl)cncc2Cl)ccc(OC)c1OC` registered an IC50 of 2.8 nM. Further, the Drug uptake in series [1] came to 26 µM; in series [2] it was 14 µM.

For `COc1ccc(-c2ccc3c(c2)COC3=O)n2nc(C3(C(=O)O)CC3)nc12`, the CLint scaled at 0.5 µM in [3] is below 16 mL/min/kg. The half-life at 0.1 µM in [4], in [6] and in series [7] was above 1 h in each case. The same compound returned a half-life at 1 µM in [5] above 12 h. In addition, the CLhep predicted at 10 µM in series [8] is 5.2 mL/min/kg. In series [9], the CLint scaled at 10 µM is below 11 mL/min/kg. In addition, the Drug uptake was 15% in [10]; 45% in series [11]; 55% in series [12]; 55% in series [13]; below 0.1 µM in [1]; below 0.1 µM in series [2]. Besides, the highest concentration (Cmax) came out at 71.7 ng/mL in [14] and 0.355 ng/mL in [15]. Also, the AUC(0-t) at 24 h in series [16] was 208 ng·h/mL; in series [17], 5.18 ng·h/mL.

For `COc1ccc(-c2ccc(C(=O)O)c(CO)c2)n2nc(C3(C(=O)O)CC3)nc12`, in series [3], the CLint scaled at 0.5 µM was below 11 mL/min/kg. In addition, the half-life at 0.1 µM in series [4], in series [6] and in [7] was above 1 h each time. In addition, in [5], the half-life at 1 µM is above 12 h. Moreover, the CLhep predicted at 10 µM in series [8] is below 5.2 mL/min/kg. Besides, the CLint scaled at 10 µM in series [9] was below 10 mL/min/kg. In addition, the Drug uptake came to 71% in series [10]; 13% in [11]; 23% in [12]; 14% in series [13]; 6 µM in series [1]; 3 µM in series [2]. The Cmax was 407 ng/mL in series [14] and 1.89 ng/mL in series [15]. The values for the AUC(0-t) at 24 h in series [16] and in series [17] were 1300 ng·h/mL and 24.7 ng·h/mL, respectively.

Take `COc1ccc(C(=O)Cc2c(Cl)cncc2Cl)n2ncnc12`: on Phosphodiesterase 4, the IC50 is 100 nM.

Regarding `CC[C@@H](C)OC(=O)C1(c2nc3c(OC)ccc(-c4ccc5c(c4)COC5=O)n3n2)CC1`, the CLint scaled at 0.5 µM in [3] is above 200 mL/min/kg. In [4], the half-life at 0.1 µM came out at 0.217 h. This compound also gave a half-life at 1 µM in series [5] above 12 h. Also, the Activity result in series [18] was “Toxic”.

In turn, `COc1ccc(C(=O)Cc2c(Cl)cncc2Cl)n2nc(C3CC3)nc12` had a concentration for half-maximal inhibition (IC50) against Phosphodiesterase 4 of 1.7 nM.

Regarding `COc1ccc(-c2ccc3c(c2)COC3=O)n2nc(C3(C(=O)OC4CCOCC4)CC3)nc12`, in [3], the CLint scaled at 0.5 µM was 97 mL/min/kg. Besides, the half-life at 0.1 µM in series [4] amounted to 0.167 h. Moreover, the half-life at 1 µM in series [5] was above 12 h. In addition, the Activity entry in the series with TK6 is “Toxic”.

On to `COc1ccc(-c2ccc(C(=O)O)c(CO)c2)n2nc(C3(C(=O)OCC(C)C)CC3)nc12`, for which the CLint scaled at 0.5 µM in [3] was above 167 mL/min/kg. In addition, the half-life at 0.1 µM in [4] is above 1 h; in [19], above 1 h; in series [6] it was above 1 h; in series [7] it was 0.567 h. The same compound gave a half-life at 1 µM in series [5] above 12 h. Further, the Drug metabolism entry in series [20] is listed as “Metabolite_Detected”. In addition, in [8], the CLhep predicted at 10 µM is 13 mL/min/kg. For the same compound, the CLint scaled at 10 µM in series [9] was 21 mL/min/kg. The Drug uptake in [10] is 12%; in series [11] it was 36%; in [12], 15%; in series [13] it was 26%; in series [1], 2 µM; in [2], 0.6 µM. In addition, the Cmax is 749 ng/mL in series [14] and 0.299 ng/mL in series [15]. The AUC(0-t) at 24 h in [16] was determined as 932 ng·h/mL; in [17], 4.18 ng·h/mL.

Usually IC50 stands for the point on the concentration scale where inhibition reaches its midpoint. As usually defined, the half-life is how long it takes for the measured level to halve. The term Cmax denotes the highest concentration seen after dosing. Usually AUC(0-t) stands for exposure summed from dosing to a finite time, without extrapolation to infinity.
